Published values of several laboratories.
Lines come from different studies, so protocols differ.
DPP9: Dipeptidyl peptidase 9 (DPP9, Homo sapiens, UniProt Q86TI2)
Adra1a: Alpha-1A adrenergic receptor (Adra1a, Rattus norvegicus, UniProt P43140)
USP14: Ubiquitin carboxyl-terminal hydrolase 14 (USP14, Homo sapiens, UniProt P54578)
Genome polyprotein protease: Genome polyprotein, protease (ZIKV, UniProt A0A024B7W1)
CTSB: Cathepsin B (CTSB, Homo sapiens, UniProt P07858)
CCR2: C-C chemokine receptor type 2 (CCR2, Homo sapiens, UniProt P41597)

| SMILES | target | effect on | mode | technique | concentration | pH | inhibition |
| --- | --- | --- | --- | --- | --- | --- | --- |
| C#Cc1n[nH]c2c(-c3cn([C@@H](C)c4ccccc4)c(=O)[nH]c3=O)cc(F)cc12 | Cyclin-dependent kinase 2, with cyclin E1 (CDK2, Homo sapiens, UniProt P24941) | enzyme activity | inhibitor |  | 0.1 µM |  | -4.8% |
| N#Cc1ccc(NCCNCC(=O)N2N=CCC2C#N)nc1 (stereo not drawn) | DPP9 | enzyme activity | inhibitor |  | 0.1 µM |  | 0% |
| CC(C)N1CCC[C@H]1CNC(=O)c1cn(C2CCCC2)c(=O)c2c1c1ccccc1n2C | Adra1a | ligand displacement |  | radioligand | 10 µM |  | 16% |
| C#Cc1n[nH]c2c(-c3cn(C(C)c4ccccn4)c(=O)[nH]c3=O)cc(F)cc12 (stereo not drawn) | Dual specificity protein kinase CLK3 (CLK3, Homo sapiens, UniProt P49761) | enzyme activity | inhibitor |  | 1 µM |  | 8.3% |
| CC(C)Cn1cnc2c(N)nc3ccccc3c21 | Adra1a | ligand displacement |  | radioligand | 10 µM |  | 65% |
| Cn1c(=O)c2ncnnc2n(C)c1=O | USP14 | enzyme activity | inhibitor |  | 17 µM |  | 96% |
| Cn1cc(-c2cccc(N3CCc4c(sc5c4CC(C)(C)C5)C3=O)c2CO)cc(Nc2ccncn2)c1=O | Cyclin-dependent kinase 8, with cyclin C (CDK8, Homo sapiens, UniProt P49336) | enzyme activity | inhibitor |  | 1 µM |  | -1% |
| O=c1c(O)c(-c2cc(O)c(O)c(O)c2)oc2cc(O)cc(O)c12 | Genome polyprotein protease | enzyme activity | inhibitor | FRET | 100 µM | pH 7 | 88% |
| CCOC(=O)c1ccc(OC(=O)CCCCCNC(=N)N)cc1 | USP14 | enzyme activity | inhibitor |  | 10 µM |  | 1% |
| C[C@@H]1O[C@@H](OC[C@H]2O[C@@H](Oc3c(-c4ccc(O)c(O)c4)oc4cc(O)cc(O)c4c3=O)[C@H](O)[C@@H](O)[C@@H]2O)[C@H](O)[C@H](O)[C@H]1O | Genome polyprotein protease | enzyme activity | inhibitor |  | 200 µM | pH 8.5 | 95.4% |
| COc1cc(Nc2ncc(F)c(Nc3ccc4c(n3)NC(=O)C(C)(C)O4)n2)cc(OC)c1OC | SNF-related serine/threonine-protein kinase (SNRK, Homo sapiens, UniProt Q9NRH2) | binding |  |  | 10 µM |  | 7% |
| CCN(CC)CCCC[C@H](NC(=O)[C@H](CC(C)C)NC(=O)[C@H](C)NC(=O)[C@H](Cc1ccccc1)NC(=O)c1ccc(C(C)(C)C)cc1)C(=O)N[C@@H](CO)C(=O)OC | C-X-C chemokine receptor type 2 (CXCR2, Homo sapiens, UniProt P25025) | ligand displacement |  | radioligand | 10 µM |  | -12% |
| CC(C)C[C@H](NC(=O)[C@H](Cc1ccccc1)NC(=O)c1cnccn1)B(O)O | Suppressor of tumorigenicity 14 protein (ST14, Homo sapiens, UniProt Q9Y5Y6) | cell-free assay | inhibitor |  | 33 µM |  | 51.5% |
| C[C@@H]1O[C@@H](O[C@H]2[C@H](Oc3cc(O)c4c(c3)O[C@H](c3ccc(O)cc3)CC4=O)O[C@H](CO)[C@@H](O)[C@@H]2O)[C@H](O)[C@H](O)[C@H]1O | Genome polyprotein protease | enzyme activity | inhibitor | FRET | 100 µM | pH 7 | 12.5% |
| N=C(N)c1ccc2cc(OC(=O)c3ccc(N=C(N)N)cc3)ccc2c1 | CTSB | enzyme activity | inhibitor |  | 10 µM |  | 48% |
| COc1ccc(-c2oc3c(CC=C(C)C)c(O)cc(O)c3c(=O)c2O)cc1 | Genome polyprotein protease | enzyme activity | inhibitor | FRET | 100 µM | pH 7 | 19% |
| O=C(Nc1cccnn1)N1CCN([C@@H]2CCOc3cc(C(F)(F)F)ccc32)CC1 | CCR2 | cell-free assay |  |  | 20 µM |  | -9% |
| CC(C)C[C@H](NC(=O)[C@H]1O[C@@H]1C(=O)O)C(=O)NCCCCN=C(N)N | CTSB | enzyme activity | inhibitor |  | 5 nM |  | 77% |
| c1ccc(C(NCCNC(c2ccccc2)c2ccccc2)c2ccccc2)cc1 | Voltage-dependent N-type calcium channel subunit alpha-1B (Cacna1b, Rattus norvegicus, UniProt Q02294) | cell-free assay |  |  | 10 µM |  | -6% |
| Cn1c(=O)c2c(ncn2C)n(C)c1=O | Genome polyprotein protease | enzyme activity | inhibitor | FRET | 100 µM | pH 7 | 6% |
| Cc1ncc(C)n2nc(/C=C/c3nc(N4CCCC4)cc(N4CCOCC4)n3)nc12 | CCR2 | cell-free assay |  |  | 10 µM |  | 10% |
| CN(C)C(=O)COC(=O)Cc1ccc(OC(=O)c2ccc(NC(=N)N)cc2)cc1 | DPP9 | enzyme activity | inhibitor |  | 10 µM |  | 18% |
| Oc1cccc(O)c1O | Genome polyprotein protease | enzyme activity | inhibitor | FRET | 100 µM | pH 7 | 11% |
| O=C1N=C(N2CCCCN2)S/C1=C\c1ccc(F)cc1O | 5-hydroxytryptamine receptor 6 (HTR6, Homo sapiens, UniProt P50406) | ligand displacement |  | radioligand | 10 µM |  | < 10% |
